Reference: ChEMBL document CHEMBL1141332, “Cytotoxic metabolites from an Indonesian sponge Lendenfeldia sp” (J Nat Prod, 2007)

Legend:
T47D [1] = assay: Inhibition of human T47D cells assessed as cell viability under normoxic condition after 48 hrs; type: functional, cell-based
Method in brief: (§1)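 Neutral Red proliferation/viability assay on T47D or MDA-MB-231 cells kept in DMEM/F12 with 10% FCS at 37 °C under 5% CO2, with 48 h compound exposure. Read-out was OD540, and % inhibition = 1 − OD540(treated)/OD540(control). IC50 was derived from the concentration–response data.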

MDA-MB-231 [2] = assay: Inhibition of human MDA-MB-231 cells assessed as cell viability under hypoxic condition after 48 hrs; type: functional, cell-based; conditions: MDA-MB-231, 48 h; method in brief: as §1
MDA-MB-231 [3] = assay: Inhibition of human MDA-MB-231 cells assessed as cell viability under normoxic condition after 48 hrs; type: functional, cell-based; conditions: MDA-MB-231, 48 h; method in brief: as §1
T47D [4] = assay: Inhibition of human T47D cells assessed as cell viability under hypoxic condition after 48 hrs; type: functional, cell-based; method in brief: as §1
[5] = target: T1, Hypoxia inducible factors; HIF-1-alpha, HIF-2-alpha (Homo sapiens, UniProt Q16665+Q99814); assay: Inhibition of HIF1 activity in human T47D cells by cell based reporter assay
Method in brief: (§2)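 T47D cells grown in DMEM/F12 with glutamine, 10% FCS and penicillin/streptomycin at 37 °C under 5% CO2, then transiently transfected with the pHRE-TK-Luc reporter. Compounds from DMSO stocks were tested at half-log concentrations for 16 h, with luciferase read-out. IC50 was taken from curve fits of triplicate experiments.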

T47D [6] = assay: Cell viability of human T47D cells under hypoxic condition after 16 hrs; type: functional, cell-based
[7] = target: T1, Hypoxia inducible factors; HIF-1-alpha, HIF-2-alpha; assay: Inhibition of 1, 10-phenanthroline-induced HIF1 activity in human T47D cells by cell based reporter assay; method in brief: as §2

- IC50 (T47D [1]): 8.7 µM
- IC50 (MDA-MB-231 [2]): 7 µM
- IC50 (MDA-MB-231 [3]): 6 µM
- IC50 (T47D [4]): 8.3 µM
- IC50 [5]: 4.3 µM
- IC50 (T47D [6]): 19 µM
- IC50 [7]: 5.1 µM
SMILES: COc1ccc2c(O)c(O)ccc2c1-c1c(OC)ccc2c(O)c(O)ccc12
